# In ChEMBL document CHEMBL3797089, “Morusin Induces TRAIL Sensitization by Regulating EGFR and DR5 in Human Glioblastoma Cells” (J Nat Prod, 2016):
# Activity calls are given as the source filed them. No cut-off for these calls is given here.
# Key:
# LN-18 = experiment: Induction of DR5 expression in human LN18 cells after 24 hrs by Western blot analysis; type: functional, cell-based
# Summary of the method: (§1)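 Cells exposed to a range of morusin concentrations for 24 h. Cell extracts immunoblotted for DR4, DR5, DcR1 and DcR2, with β-actin as internal control and HRP-conjugated secondary antibodies (1:5000).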
# [1] = Reduction of survivin expression in human U87MG cells after 24 hrs by Western blot analysis; type: functional, cell-based; conditions: U-87MG ATCC
# Summary of the method: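 U87MG (MEM) and U373MG (RPMI) cells were given graded morusin concentrations for 24 h. Whole-cell extracts were immunoblotted for anti-apoptotic proteins, with β-actin as loading control.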
# [2] = Reduction of PDGFR expression in human U87MG cells at 25 uM after 24 hrs by Western blot analysis; type: functional, cell-based; conditions: U-87MG ATCC
# Summary of the method: (§2)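 LN18, U87MG, T98G, U251MG and U373MG glioblastoma cells were exposed to morusin for 24 h. Cells were maintained in DMEM, MEM or RPMI with 10% FBS at 37 °C and 5% CO2. Whole-cell lysates were Western blotted for receptor proteins, with β-actin as internal control.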
# [3] = Cytotoxicity against human U373MG cells assessed as reduction in cell viability measured up to 20 uM after 24 hrs by MTT assay in presence of TRAIL; type: functional, U-373MG ATCC
# Summary of the method: (§3)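 MTT viability. 3–5 × 10^3 cells/well, treated the next day with TRAIL 100 ng/mL plus increasing morusin concentrations for 24 h. 1 mg/mL MTT for 2 h at 37 °C, lysis overnight, OD 570 nm. Living-cell fractions were used for combination index analysis. Mean ± SD, at least three independent experiments.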
# [4] = Stability in human U87MG cells assessed as compound remaining at 10 uM after 24 hrs; type: ADME, cell-based, U-87MG ATCC; conditions: read-out: Stability
# T98G [5] = experiment: Cytotoxicity against human T98G cells assessed as reduction in cell viability after 24 hrs by MTT assay; type: functional, cell-based
# Summary of the method: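 Seeded 3–5 × 10^3 cells/well, treated the next day with a range of morusin (DMSO stock) for 24 h, 37 °C, 5% CO2. Then fresh medium with 1 mg/mL MTT for 2 h at 37 °C, lysis buffer overnight at 37 °C, OD 570 nm. Mean ± SD from at least three independent experiments in triplicate.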
# U-87 MG [6] = experiment: Induction of apoptosis in human U87MG cells assessed as apoptic cells at 20 uM after 24 hrs by V-FITC/propidium iodide staining based flow cytometric analysis in presence of TRAIL; type: functional, cell-based; conditions: U-87MG ATCC
# Summary of the method: (§4)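 (2–3) × 10^5 cells/well given TRAIL 50 ng/mL with morusin 20 μM for 24 h. Annexin V-FITC/PI double staining, flow cytometry; annexin V-positive cells counted as apoptotic. Mean ± SD, t-test against mock.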
# [7] = Cytotoxicity against human U87MG cells assessed as reduction in cell viability measured up to 20 uM after 24 hrs by MTT assay in presence of TRAIL; type: functional, U-87MG ATCC; summary of the method: as §3
# [8] = target: Epidermal growth factor receptor (Homo sapiens) (UniProt P00533); experiment: Inhibition of EGFR phosphorylation in human U87MG cells measured up to 25 uM after 24 hrs by Western blot analysis; type: cell-based; conditions: U-87MG ATCC
# Summary of the method: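 Cells grown in MEM (U87MG) or RPMI (U373MG) with 10% FBS, 5% CO2, 37 °C. Treated for 24 h with the indicated concentrations of morusin (DMSO stock). Whole-cell lysates immunoblotted for phosphorylated and total proteins, with β-actin as internal control.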
# [9] = Reduction of survivin mRNA expression in human U87MG cells at 25 uM by RT-qPCR analysis; type: functional, cell-based; conditions: U-87MG ATCC, TDE = time-dependent effect
# Summary of the method: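 U87MG cells were exposed to 25 μM morusin over a time course. Total RNA (1 μg) was reverse transcribed, and XIAP and survivin transcripts were measured by RT-qPCR against GAPDH. Results are mean ± SD from at least three independent experiments.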
# T98G [10] = experiment: Induction of apoptosis in human T98G cells assessed as increase in cleaved caspase 9 levels at 2.5 uM after 24 hrs by Western blot analysis in presence of TRAIL; type: functional, cell-based
# Summary of the method: (§5)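 U87MG and T98G given TRAIL 25 ng/mL plus morusin 2.5 μM together for 24 h; single-agent arms used TRAIL 50 ng/mL or morusin 5 μM. Lysates immunoblotted for cleaved caspase 3, 8, 9 and cleaved PARP, with β-actin as internal control.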
# U-87 MG [11] = experiment: Induction of apoptosis in human U87MG cells assessed as increase in cleaved PARP levels at 2.5 uM after 24 hrs by Western blot analysis in presence of TRAIL; type: functional, cell-based; conditions: U-87MG ATCC; summary of the method: as §5
# [12] = Reduction of PDGFR expression in human LN18 cells at 25 uM after 24 hrs by Western blot analysis; type: functional, cell-based; conditions: LN-18; summary of the method: as §2
# [13] = Reduction of EGFR expression in human U373MG cells at 25 uM after 24 hrs by Western blot analysis; type: functional, cell-based; conditions: U-373MG ATCC; summary of the method: as §2
# T98G [14] = experiment: Reduction of EGFR expression in human T98G cells at 25 uM after 24 hrs by Western blot analysis; type: functional, cell-based; summary of the method: as §2
# U-87 MG [15] = experiment: Effect on DR4 expression in human U87MG cells upto 25 uM after 24 hrs by Western blot analysis; type: functional, cell-based; conditions: U-87MG ATCC; summary of the method: as §1
# [16] = Cytotoxicity against human U251MG cells assessed as reduction in cell viability measured up to 20 uM after 24 hrs by MTT assay in presence of TRAIL; type: functional, U-251; summary of the method: as §3
# U-251 = experiment: Effect on DR4 expression in human U251MG cells upto 25 uM after 24 hrs by Western blot analysis; type: functional, cell-based; summary of the method: as §1
# [17] = Reduction of survivin mRNA expression in human U87MG cells after 24 hrs by RT-qPCR analysis; type: functional, cell-based; conditions: U-87MG ATCC
# Summary of the method: (§6)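 U87MG cells were treated with graded morusin for 24 h. Total RNA was extracted with TRI Reagent, and 1 μg was reverse transcribed. XIAP and survivin mRNA were quantified by RT-qPCR, normalized to GAPDH. Results are mean ± SD from at least three independent experiments; unpaired t-test.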
# [18] = Reduction of XIAP mRNA expression in human U87MG cells after 24 hrs by RT-qPCR analysis; type: functional, cell-based; conditions: U-87MG ATCC; summary of the method: as §6
# U-87 MG [19] = experiment: Effect on cIAP1 expression in human U87MG cells at 25uM after 3 to 18 hrs by Western blot analysis; type: functional, cell-based; conditions: U-87MG ATCC
# Summary of the method: (§7)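 Time course: U87MG and U373MG cells held at 25 μM morusin for the times indicated. Extracts immunoblotted (cIAP1 or DR5), with β-actin as loading control.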
# T98G [20] = experiment: Induction of apoptosis in human T98G cells assessed as apoptic cells at 20 uM after 24 hrs by V-FITC/propidium iodide staining based flow cytometric analysis in presence of TRAIL; type: functional, cell-based; summary of the method: as §4
# U373 MG [21] = experiment: Induction of DR5 expression in human U373MG cells at 25 uM by Western blot analysis; type: functional, cell-based; conditions: U-373MG ATCC, TDE = time-dependent effect; summary of the method: as §7
# U373 MG [22] = experiment: Induction of DR4 expression in human U373MG cells at 25 uM after 24 hrs by FITC-conjugated flow cytometric analysis; type: functional, cell-based; conditions: U-373MG ATCC
# Summary of the method: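 Cells given 25 μM morusin for 24 h, then stained on ice for 30 min with 0.5 μg/mL FITC-conjugated anti-DR4, anti-DR5 or isotype IgG in FACS buffer. Surface expression read by flow cytometry.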
# T98G [23] = experiment: Reduction of PDGFR expression in human T98G cells at 25 uM after 24 hrs by Western blot analysis; type: functional, cell-based; summary of the method: as §2
# [24] = Reduction of EGFR expression in human LN18 cells at 25 uM after 24 hrs by Western blot analysis; type: functional, cell-based; conditions: LN-18; summary of the method: as §2
# Sequence of Epidermal growth factor receptor (Homo sapiens) (P00533 whole entry): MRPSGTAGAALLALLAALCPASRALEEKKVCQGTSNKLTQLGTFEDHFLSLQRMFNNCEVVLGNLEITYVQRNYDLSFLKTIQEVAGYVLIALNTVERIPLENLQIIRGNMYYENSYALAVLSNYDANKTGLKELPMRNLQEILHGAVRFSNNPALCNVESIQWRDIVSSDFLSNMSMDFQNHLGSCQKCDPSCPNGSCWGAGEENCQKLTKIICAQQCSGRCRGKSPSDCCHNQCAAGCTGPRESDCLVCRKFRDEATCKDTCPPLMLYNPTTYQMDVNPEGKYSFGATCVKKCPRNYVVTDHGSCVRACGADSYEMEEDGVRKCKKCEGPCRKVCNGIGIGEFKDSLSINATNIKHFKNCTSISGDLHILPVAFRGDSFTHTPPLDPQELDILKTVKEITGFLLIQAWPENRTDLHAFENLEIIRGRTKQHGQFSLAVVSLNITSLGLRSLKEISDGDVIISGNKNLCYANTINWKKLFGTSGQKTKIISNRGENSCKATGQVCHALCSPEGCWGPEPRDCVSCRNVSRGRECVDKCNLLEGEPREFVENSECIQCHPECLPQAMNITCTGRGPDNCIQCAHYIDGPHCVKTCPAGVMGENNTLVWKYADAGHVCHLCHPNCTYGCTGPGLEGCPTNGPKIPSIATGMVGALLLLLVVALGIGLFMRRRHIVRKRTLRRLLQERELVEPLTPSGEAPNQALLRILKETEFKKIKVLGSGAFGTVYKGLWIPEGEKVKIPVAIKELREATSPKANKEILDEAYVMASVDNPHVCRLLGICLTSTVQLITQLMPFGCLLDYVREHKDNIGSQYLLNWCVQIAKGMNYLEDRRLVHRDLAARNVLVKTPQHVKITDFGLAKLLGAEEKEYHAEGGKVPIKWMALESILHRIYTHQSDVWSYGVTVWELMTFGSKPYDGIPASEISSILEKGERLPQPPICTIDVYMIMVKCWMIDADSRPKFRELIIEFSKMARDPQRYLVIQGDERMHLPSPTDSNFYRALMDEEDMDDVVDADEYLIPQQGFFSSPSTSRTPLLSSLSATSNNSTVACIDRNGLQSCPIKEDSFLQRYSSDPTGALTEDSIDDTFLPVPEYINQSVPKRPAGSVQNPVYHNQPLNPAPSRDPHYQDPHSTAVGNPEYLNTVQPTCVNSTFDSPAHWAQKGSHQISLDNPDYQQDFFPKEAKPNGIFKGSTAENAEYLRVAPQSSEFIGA
compound,measurement,setting,value
CC(C)=CCc1c(-c2ccc(O)cc2O)oc2c3c(cc(O)c2c1=O)OC(C)(C)C=C3 [MORUSIN],Activity,LN-18,Dose-dependent effect
same,inhibition,[1],Dose-dependent effect
same,Activity,[2],Active
same,CI,[3],<0.8
same,"remaining at 24 h, 10 µM",[4],> 94%
same,IC50,T98G [5],24 µM
same,Activity,U-87 MG [6],Active
same,CI,[7],<0.8
same,inhibition,[8],Active
same,Activity,[9],tde
same,Activity,T98G [10],Active
same,Activity,U-87 MG [11],Active
same,Activity,[12],Active
same,Activity,[13],Active
same,Activity,T98G [14],Active
same,Activity,U-87 MG [15],inactive
same,CI,[16],<0.8
same,Activity,U-251,inactive
same,Activity,[17],Dose-dependent effect
same,Activity,[18],Dose-dependent effect
same,Activity,U-87 MG [19],inactive
same,Activity,T98G [20],Active
same,Activity,U373 MG [21],tde
same,Activity,U373 MG [22],inactive
same,Activity,T98G [23],Active
same,Activity,[24],Active
